Calls of active or inactive are those of the source. The rule behind the calls is not given here.
Legend:
[1] = Cytotoxicity against human HCT116 cells assessed as growth inhibition after 72 hrs by sulforhodamine B assay; assay type: functional, cell-based, HCT-116
Outline: (§1)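 Cells were grown at 37°C, 5% CO2 in DMEM with 10% FBS. They were seeded at 1000–3000 cells/well, grown 24 h, then exposed to compound at 2.5–40 µM for 72 h. Cells were fixed in 10% TCA for 1 h at 4°C, stained with 0.4% SRB in 1% acetic acid for 10 min, and the dye solubilized in 10 mM Tris. Absorbance was read at 515 nm; runs were in triplicate; IC50 was calculated, with fits of R2 0.8–1 accepted.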

MCF7 = test: Cytotoxicity against human MCF7 cells assessed as growth inhibition after 72 hrs by sulforhodamine B assay; assay type: functional, cell-based; outline: as §1
[2] = Cytotoxicity against human HuH7 cells assessed as growth inhibition after 72 hrs by sulforhodamine B assay; assay type: functional, cell-based, Huh-7; outline: as §1
[3] = Cytotoxicity against human SNU475 cells assessed as growth inhibition after 72 hrs by sulforhodamine B assay; assay type: functional, cell-based, SNU-475; outline: as §1
[4] = Cytotoxicity against human Hep3B cells assessed as growth inhibition after 72 hrs by sulforhodamine B assay; assay type: functional, cell-based, Hep 3B2; outline: as §1
HepG2 = test: Cytotoxicity against human HepG2 cells assessed as growth inhibition after 72 hrs by sulforhodamine B assay; assay type: functional, cell-based; outline: as §1
[5] = Cytotoxicity against human Mahlavu cells assessed as growth inhibition after 72 hrs by sulforhodamine B assay; assay type: functional, cell-based; outline: as §1
[6] = Cytotoxicity against human FOCUS cells assessed as growth inhibition after 72 hrs by sulforhodamine B assay; assay type: functional, cell-based; outline: as §1
Huh-7 [7] = test: Induction of apoptosis in human HuH7 cells assessed as horseshoe nuclear structure at 10 uM after 48 hrs by Hoechst 33258 staining-based immunofluorescence microscopy; assay type: functional, cell-based
Outline: (§2)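 Cells on coverslips were incubated overnight, then treated with 10 µM compound or DMSO for 48 h. They were washed in ice-cold PBS, fixed in cold methanol for 10 min, and stained with 1 µg/mL Hoechst 33258 for 5 min in the dark. Nuclei were examined by fluorescence microscopy with a 40x objective.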

Huh-7 [8] = test: Cytotoxicity against human HuH7 cells assessed as cell impedance at IC25 to IC100 measured every 30 mins for 72 hrs by RT-CES assay; assay type: functional, cell-based; settings: TDE = time-dependent effect
Outline: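 Huh7 cells were seeded at 1000–5000 cells/well on electrode plates. […] Impedance was read as cell index every 10 min for the first 24 h, then every 30 min, over 72 h. Data were normalized to DMSO; inhibition (%) = [1 − (CI treated/CI DMSO)] × 100. Each experiment was run at least three times.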

Huh-7 [9] = test: Induction of cell cycle arrest in human HuH7 cells assessed as accumulation at subG1 phase at 10 uM after 24 to 48 hrs by propidium iodide staining based FACS analysis; assay type: functional
Outline: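 Huh7 cells were seeded at 300,000 per 100-mm dish. After 24 h they were treated with 10 µM compound or DMSO for 24 h and 48 h. Cells were trypsinized, fixed in ice-cold 70% ethanol and stored at −20 °C. They were then stained with propidium iodide and cell-cycle distribution, including SubG1, was read by flow cytometry.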

Huh-7 [10] = test: Induction of apoptosis in human HuH7 cells assessed as nuclear condensation at 10 uM after 48 hrs by Hoechst 33258 staining-based immunofluorescence microscopy; assay type: functional, cell-based; outline: as §2
[11] = Homo sapiens, HCT-116, 72 h, read-out: IC50
[12] = Homo sapiens, MCF7, 72 h, read-out: IC50
[13] = Homo sapiens, Huh-7, 72 h, read-out: IC50
[14] = Homo sapiens, SNU-475, 72 h, read-out: IC50
[15] = Homo sapiens, Hep3B, 72 h, read-out: IC50
[16] = Homo sapiens, HepG2, 72 h, read-out: IC50
[17] = Homo sapiens, Mahlavu, 72 h, read-out: IC50
[18] = Homo sapiens, FOCUS, 72 h, read-out: IC50

Row | Structure (SMILES) | IC50 [1, 11] [µM] | IC50 (MCF7; [12]) [µM] | IC50 [2, 13] [µM] | IC50 [3, 14] [µM] | IC50 [4, 15] [µM] | IC50 (HepG2; [16]) [µM] | also measured
1 | COc1ccc2cc(C(C)c3nnc4n3N=C(c3ccc([N+](=O)[O-])cc3)CS4)ccc2c1 (stereo unspecified) | 15.1 | 18.8 | 14.7 | – | – | – | –
2 | CC(C)Cc1ccc(C(C)c2nnc3n2N=C(c2ccc(Br)cc2)CS3)cc1 (stereo unspecified) | 7.1 | 9.4 | 4.9 | 10.1 | 8.3 | 6.4 | IC50 [5, 17]: 8.9 µM; IC50 [6, 18]: 5.9 µM; Activity (Huh-7 [7]): Active; Activity (Huh-7 [8]): tde; Activity (Huh-7 [9]): Active; Activity (Huh-7 [10]): Active
3 | CC(c1ccc(-c2ccccc2)c(F)c1)c1n[nH]c(=S)n1N (stereo unspecified) | – | – | 43.1 | – | – | 21.4 | IC50 ([1]; hct-116): Not Active; IC50 ([3]; snu-475): Not Active; IC50 ([4]; hep 3b2): Not Active; IC50 ([5]; mahlavu): Not Active; IC50 ([6]; focus): Not Active; IC50 (MCF7; mcf7): Not Active
4 | CC(C)Cc1ccc(C(C)c2nnc3n2N=C(c2ccccc2)CS3)cc1 (stereo unspecified) | 7.6 | 9.7 | 6.1 | – | – | – | –
5 | COc1ccc(C2=Nn3c(nnc3C(C)c3ccc4cc(OC)ccc4c3)SC2)cc1 (stereo unspecified) | 6.5 | 6.6 | 8.5 | – | – | – | –
6 | COc1ccc2cc(C(C)c3nnc4n3N=C(c3ccc(C)cc3)CS4)ccc2c1 (stereo unspecified) | 10.2 | 11 | 8.2 | – | – | – | –
7 | CC(C)Cc1ccc(C(C)c2nnc3n2N=C(c2ccc(OC(F)(F)F)cc2)CS3)cc1 (stereo unspecified) | 3 | 1.1 | 3.6 | 6.8 | 6.4 | 9.7 | IC50 [5, 17]: 9.1 µM; IC50 [6, 18]: 8.8 µM; Activity (Huh-7 [7]): Active; Activity (Huh-7 [8]): tde; Activity (Huh-7 [10]): Active
8 | COc1ccc2cc(C(C)c3nnc4n3N=C(c3ccc(F)cc3)CS4)ccc2c1 (stereo unspecified) | 13.1 | 15.8 | 7 | – | – | – | –
9 | COc1ccc2cc(C(C)c3nnc4n3N=C(c3ccc(C(F)(F)F)cc3)CS4)ccc2c1 (stereo unspecified) | 10.8 | 6.9 | 14.8 | – | – | – | –
10 | CC(c1ccc(-c2ccccc2)c(F)c1)c1nnc2n1N=C(c1ccc(Cl)cc1Cl)CS2 (stereo unspecified) | 6.9 | 7.6 | 3.7 | 4.7 | 4.2 | 8.6 | IC50 [5, 17]: 6.6 µM; IC50 [6, 18]: 5.4 µM; Activity (Huh-7 [7]): Active; Activity (Huh-7 [8]): tde; Activity (Huh-7 [10]): Active
11 | CC(C(=O)O)c1ccc(-c2ccccc2)c(F)c1 (stereo unspecified) [FLURBIPROFEN] | – | – | – | – | – | – | IC50 ([1]; hct-116): Not Active; IC50 ([3]; snu-475): Not Active; IC50 ([4]; hep 3b2): Not Active; IC50 (HepG2; hepg2): Not Active; IC50 ([5]; mahlavu): Not Active; IC50 ([6]; focus): Not Active; IC50 (MCF7; mcf7): Not Active; IC50 ([2]; huh-7): Not Active
12 | CC[C@@]1(O)C(=O)OCc2c1cc1n(c2=O)Cc2cc3ccccc3nc2-1 [CAMPTOTHECIN] | ≤ 0.1 | ≤ 0.1 | ≤ 0.1 | < 1 | < 1 | < 1 | IC50 [5, 17]: < 1 µM; IC50 [6, 18]: < 1 µM
13 | CC(c1ccc(-c2ccccc2)c(F)c1)c1nnc2n1N=C(c1ccc(C(F)(F)F)cc1)CS2 (stereo unspecified) | 6.1 | 4.3 | 9.4 | – | – | – | –
14 | CC(C)Cc1ccc(C(C)c2n[nH]c(=S)n2N)cc1 (stereo unspecified) | 27.4 | 16.1 | 23 | 11.7 | 13.1 | – | IC50 (HepG2; hepg2): Not Active; IC50 [5, 17]: 16.2 µM; IC50 ([6]; focus): Not Active
15 | COc1ccc2cc(C(C)c3nnc4n3N=C(c3ccc(Cl)cc3Cl)CS4)ccc2c1 (stereo unspecified) | 14 | 14.6 | 10.7 | – | – | – | –
16 | COc1ccc2cc(C(C)c3n[nH]c(=S)n3N)ccc2c1 (stereo unspecified) | 20.2 | 22.3 | 40.8 | 15.9 | 1.9 | 40 | IC50 ([5]; mahlavu): Not Active; IC50 ([6]; focus): Not Active
17 | Cc1ccc(C2=Nn3c(nnc3C(C)c3ccc(-c4ccccc4)c(F)c3)SC2)cc1 (stereo unspecified) | 4.8 | 5 | 7.2 | – | – | – | –
